Experiments:
[1] = target: Wee1-like protein kinase (Homo sapiens) (UniProt P30291); assay: Binding affinity to wild-type human partial length WEE1 (M291 to K575 residues) expressed in bacterial expression system assessed as remaining unbound target protein level at 1000 nM by Kinomescan method relative to control
[2] = AUC (0 to infinity) in Sprague-Dawley rat at 3 mg/kg, iv by LC-MS/MS analysis; assay type: ADME, organism-based; parameters: dose 3 mg/kg, time infinity, route intravenous; conditions: in vivo
Procedure, shortened: (§1)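 Non-compartmental PK. Male SD rats 190-210 g, mice and beagle dogs acclimatized one week, fasted 12 h with water, split into iv and po groups (mice 48, rats 6, dogs 6). iv 3/3/2 mg/kg (mice/rats/dogs); po 10/20/10 mg/kg; vehicle DMSO in 5% glucose water. Blood at 2 or 5 to 720 min; plasma protein-precipitated with methanol, caffeine internal standard, LC-MS/MS.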

[3] = MRT (0 to t) in mouse at 3 mg/kg, iv by LC-MS/MS analysis; assay type: ADME, organism-based; conditions: in vivo
[4] = target: Dual specificity tyrosine-phosphorylation-regulated kinase 2 (Homo sapiens) (UniProt Q92630); assay: Binding affinity to wild-type human full length DYRK2 (M1 to S528 residues) expressed in mammalian expression system assessed as remaining unbound target protein level at 1000 nM by Kinomescan method relative to control
Sequence of Dual specificity tyrosine-phosphorylation-regulated kinase 2 (Homo sapiens) (Q92630 whole entry, the tested form may be a part): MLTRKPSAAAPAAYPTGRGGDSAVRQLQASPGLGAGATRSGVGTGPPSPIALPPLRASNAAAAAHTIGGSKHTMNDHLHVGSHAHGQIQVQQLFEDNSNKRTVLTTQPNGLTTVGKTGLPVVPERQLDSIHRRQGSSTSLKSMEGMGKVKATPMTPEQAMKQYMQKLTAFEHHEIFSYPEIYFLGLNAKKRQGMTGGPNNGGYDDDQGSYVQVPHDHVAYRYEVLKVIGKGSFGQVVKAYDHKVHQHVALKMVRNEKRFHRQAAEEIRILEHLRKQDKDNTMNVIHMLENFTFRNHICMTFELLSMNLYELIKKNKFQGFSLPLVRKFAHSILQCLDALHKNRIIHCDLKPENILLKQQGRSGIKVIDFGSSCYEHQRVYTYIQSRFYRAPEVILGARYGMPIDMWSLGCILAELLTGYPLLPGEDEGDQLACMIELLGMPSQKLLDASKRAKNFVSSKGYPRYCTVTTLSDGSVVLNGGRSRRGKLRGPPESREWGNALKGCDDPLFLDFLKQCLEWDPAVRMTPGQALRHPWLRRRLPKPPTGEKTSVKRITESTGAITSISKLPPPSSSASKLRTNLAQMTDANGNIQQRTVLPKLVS
Procedure, shortened: (§2)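 KINOMEscan competition binding profile across a panel of 468 kinases and mutants, with the inhibitor tested at a single concentration of 1 μM. Binding is reported as percent of control, meaning signal relative to a DMSO control.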

[5] = test system: Mast/stem cell growth factor receptor Kit (Homo sapiens), P10721 [L576P]; assay: Binding affinity to human partial length KIT L576P mutant (Y545 to D952 residues) expressed in bacterial expression system assessed as remaining unbound target protein level at 1000 nM by Kinomescan method relative to control
Procedure, shortened: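 KINOMEscan competition-binding profiling across the panel of 468 kinases and mutants, with inhibitor tested at 1 μM. Binding is expressed as percent of control, with DMSO as the reference control.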

[6] = target: Serine/threonine-protein kinase SIK2 (Homo sapiens) (UniProt Q9H0K1); assay: Binding affinity to wild-type human full length SIK2 (M1 to N926 residues) expressed in bacterial expression system assessed as remaining unbound target protein level at 1000 nM by Kinomescan method relative to control
Procedure, shortened: (§3)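 Profiled in a KINOMEscan binding panel with the inhibitor at a single concentration of 1 μM. Binding to each kinase was read out as percent of control, relative to a DMSO control. Strong binders were defined as those with a percent control value below 1.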

[7] = target: Cyclin-dependent kinase 9 (Homo sapiens, UniProt P50750); assay: Inhibition of CDK9 in human MV4-11 cells assessed as decrease in RNA polymerase 2 phosphorylation at Ser 2 residues in CTD domain after 2 hrs by immunoblotting analysis; assay type: cell-based
Sequence of Cyclin-dependent kinase 9 (P50750 whole entry, the tested form may be a part): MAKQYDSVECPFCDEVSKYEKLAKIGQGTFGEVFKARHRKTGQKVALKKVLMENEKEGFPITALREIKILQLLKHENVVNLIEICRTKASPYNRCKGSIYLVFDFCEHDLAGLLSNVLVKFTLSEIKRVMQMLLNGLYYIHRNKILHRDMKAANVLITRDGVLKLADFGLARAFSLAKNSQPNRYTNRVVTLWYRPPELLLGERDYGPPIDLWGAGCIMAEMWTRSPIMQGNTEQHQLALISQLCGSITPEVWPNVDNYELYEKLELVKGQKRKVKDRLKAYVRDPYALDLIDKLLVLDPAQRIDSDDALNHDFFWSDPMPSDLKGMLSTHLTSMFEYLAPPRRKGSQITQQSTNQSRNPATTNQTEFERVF

[8] = test system: A-431; assay: Antiproliferative activity against human A431 cells after 72 hrs by Celltiter-Glo assay; assay type: functional; conditions: A-431, 72 h
Procedure, shortened: (§4)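 Cells seeded at 3000/well in 96-well plates, exposed to serially diluted compound for 72 h at 37 °C, 5% CO2. Viability read by CellTiter-Glo luminescence and normalized to DMSO control. GI50 derived from curve fit, mean of three independent measurements. Culture media: DMEM/10% FBS for adherent lines; IMDM for MV4-11 and MEC-1/2; RPMI 1640 for suspension lines and CHL.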

[9] = target: Dual specificity protein kinase CLK1 (Homo sapiens) (UniProt P49759); assay: Binding affinity to wild-type human full length CLK1 (M1 to I484 residues) expressed in bacterial expression system assessed as remaining unbound target protein level at 1000 nM by Kinomescan method relative to control
Procedure, shortened: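 KINOMEscan competitive binding profile at 1 μM inhibitor. Remaining target binding reported as percent of DMSO control.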

[10] = target: Ribosomal protein S6 kinase alpha-3 (Homo sapiens) (UniProt P51812); assay: Binding affinity to wild-type human partial length C-terminal RSK2 kinase domain 2 (V402 to S715 residues) expressed in mammalian expression system assessed as remaining unbound target protein level at 1000 nM by Kinomescan method relative to control; procedure, shortened: as §3
Sequence of Ribosomal protein S6 kinase alpha-3 (Homo sapiens) (P51812 whole entry, the tested form may be a part): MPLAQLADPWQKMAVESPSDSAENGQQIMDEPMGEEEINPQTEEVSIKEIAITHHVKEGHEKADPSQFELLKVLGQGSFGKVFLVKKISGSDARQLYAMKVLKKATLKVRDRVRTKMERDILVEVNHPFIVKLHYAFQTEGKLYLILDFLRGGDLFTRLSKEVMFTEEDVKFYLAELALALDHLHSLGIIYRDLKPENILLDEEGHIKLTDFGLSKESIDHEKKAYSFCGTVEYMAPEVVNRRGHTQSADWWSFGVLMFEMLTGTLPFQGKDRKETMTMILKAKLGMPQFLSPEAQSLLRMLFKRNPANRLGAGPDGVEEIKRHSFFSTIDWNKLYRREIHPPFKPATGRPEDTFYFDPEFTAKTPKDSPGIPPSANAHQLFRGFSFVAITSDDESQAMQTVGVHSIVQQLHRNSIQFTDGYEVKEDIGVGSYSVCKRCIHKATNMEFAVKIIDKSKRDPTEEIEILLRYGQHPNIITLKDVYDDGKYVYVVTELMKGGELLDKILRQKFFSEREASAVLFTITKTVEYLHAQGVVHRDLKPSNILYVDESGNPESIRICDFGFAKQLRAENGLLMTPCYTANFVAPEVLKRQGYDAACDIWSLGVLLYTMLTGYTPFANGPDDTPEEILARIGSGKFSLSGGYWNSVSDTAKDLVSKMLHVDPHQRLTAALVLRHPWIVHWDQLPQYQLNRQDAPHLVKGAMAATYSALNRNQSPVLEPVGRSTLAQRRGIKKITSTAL

[11] = target: Cyclin-dependent kinase 13 (Homo sapiens) (UniProt Q14004); assay: Binding affinity to wild-type human partial length CDC2L5 (H675 to S1054 residues) expressed in mammalian expression system assessed as remaining unbound target protein level at 1000 nM by Kinomescan method relative to control; procedure, shortened: as §2
[12] = target: Phosphatidylinositol 4,5-bisphosphate 3-kinase catalytic subunit delta isoform (Homo sapiens) (UniProt O00329); assay: Binding affinity to wild-type human partial length PIK3CD (R108 to Q1044 residues) expressed in mammalian expression system assessed as remaining unbound target protein level at 1000 nM by Kinomescan method relative to control
[13] = target: Receptor-interacting serine/threonine-protein kinase 2 (Homo sapiens) (UniProt O43353); assay: Binding affinity to wild-type human partial length RIPK2 (M1 to K310 residues) expressed in bacterial expression system assessed as remaining unbound target protein level at 1000 nM by Kinomescan method relative to control
[14] = target: Cyclin-dependent kinase 16 (Homo sapiens) (UniProt Q00536); assay: Binding affinity to wild-type human partial length PCTK1 (G160 to A474 residues) expressed in mammalian expression system assessed as remaining unbound target protein level at 1000 nM by Kinomescan method relative to control
Sequence of Cyclin-dependent kinase 16 (Homo sapiens) (Q00536 whole entry, the tested form may be a part): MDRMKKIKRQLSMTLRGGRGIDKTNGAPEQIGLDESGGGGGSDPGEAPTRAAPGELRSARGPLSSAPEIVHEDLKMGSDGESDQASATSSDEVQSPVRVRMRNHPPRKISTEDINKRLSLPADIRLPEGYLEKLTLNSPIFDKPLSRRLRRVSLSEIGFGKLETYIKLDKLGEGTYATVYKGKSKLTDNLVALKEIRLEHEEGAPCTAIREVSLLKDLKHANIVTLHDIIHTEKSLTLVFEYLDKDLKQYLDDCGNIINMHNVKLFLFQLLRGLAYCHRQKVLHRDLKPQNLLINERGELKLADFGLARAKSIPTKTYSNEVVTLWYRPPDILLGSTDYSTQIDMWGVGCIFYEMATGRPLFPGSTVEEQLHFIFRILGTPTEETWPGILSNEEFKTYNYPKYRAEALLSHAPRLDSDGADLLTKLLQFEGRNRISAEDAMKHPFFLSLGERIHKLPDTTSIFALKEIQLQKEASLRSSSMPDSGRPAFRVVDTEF
Procedure, shortened: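 KINOMEscan binding panel of 468 kinases/mutants. Inhibitor was tested at a single concentration of 1 μM. Binding is reported as percent of control, defined relative to a DMSO control.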

[15] = test system: Canis familiaris; assay: AUC (0 to infinity) in beagle dog at 2 mg/kg, iv by LC-MS/MS analysis; assay type: ADME, organism-based, Canis lupus familiaris; parameters: dose 2 mg/kg, route intravenous, time infinity; conditions: in vivo; procedure, shortened: as §1
[16] = target: Dual specificity protein kinase TTK (Homo sapiens) (UniProt P33981); assay: Binding affinity to wild-type human partial length TTK (N505 to V798 residues) expressed in bacterial expression system assessed as remaining unbound target protein level at 1000 nM by Kinomescan method relative to control
Sequence of Dual specificity protein kinase TTK (Homo sapiens) (P33981 whole entry, the tested form may be a part): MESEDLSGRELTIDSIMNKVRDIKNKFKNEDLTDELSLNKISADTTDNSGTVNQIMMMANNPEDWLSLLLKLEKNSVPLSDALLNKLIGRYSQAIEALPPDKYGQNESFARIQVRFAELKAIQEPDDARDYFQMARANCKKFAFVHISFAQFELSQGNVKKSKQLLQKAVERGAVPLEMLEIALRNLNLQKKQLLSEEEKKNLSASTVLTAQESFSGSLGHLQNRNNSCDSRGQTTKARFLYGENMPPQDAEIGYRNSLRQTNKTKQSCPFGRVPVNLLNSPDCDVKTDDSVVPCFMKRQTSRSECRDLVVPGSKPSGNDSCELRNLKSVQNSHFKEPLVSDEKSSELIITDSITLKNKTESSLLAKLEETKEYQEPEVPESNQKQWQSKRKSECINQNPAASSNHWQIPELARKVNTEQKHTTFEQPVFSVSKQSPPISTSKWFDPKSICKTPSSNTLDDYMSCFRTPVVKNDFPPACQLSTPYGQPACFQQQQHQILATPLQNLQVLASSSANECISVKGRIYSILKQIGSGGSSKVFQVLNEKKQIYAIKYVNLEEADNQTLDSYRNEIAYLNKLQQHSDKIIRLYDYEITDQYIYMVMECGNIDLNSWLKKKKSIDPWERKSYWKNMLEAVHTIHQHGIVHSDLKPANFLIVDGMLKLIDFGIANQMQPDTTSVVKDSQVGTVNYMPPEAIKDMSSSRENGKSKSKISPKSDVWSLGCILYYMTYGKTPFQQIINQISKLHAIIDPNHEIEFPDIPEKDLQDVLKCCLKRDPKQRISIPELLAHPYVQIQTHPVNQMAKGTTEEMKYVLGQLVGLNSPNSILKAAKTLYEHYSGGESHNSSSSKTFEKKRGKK

[17] = target: Insulin receptor-related protein (Homo sapiens) (UniProt P14616); assay: Binding affinity to wild-type human partial length INSRR (R950 to E1278 residues) expressed in bacterial expression system assessed as remaining unbound target protein level at 1000 nM by Kinomescan method relative to control
Sequence of Insulin receptor-related protein (Homo sapiens) (P14616 27-742 limits assumed): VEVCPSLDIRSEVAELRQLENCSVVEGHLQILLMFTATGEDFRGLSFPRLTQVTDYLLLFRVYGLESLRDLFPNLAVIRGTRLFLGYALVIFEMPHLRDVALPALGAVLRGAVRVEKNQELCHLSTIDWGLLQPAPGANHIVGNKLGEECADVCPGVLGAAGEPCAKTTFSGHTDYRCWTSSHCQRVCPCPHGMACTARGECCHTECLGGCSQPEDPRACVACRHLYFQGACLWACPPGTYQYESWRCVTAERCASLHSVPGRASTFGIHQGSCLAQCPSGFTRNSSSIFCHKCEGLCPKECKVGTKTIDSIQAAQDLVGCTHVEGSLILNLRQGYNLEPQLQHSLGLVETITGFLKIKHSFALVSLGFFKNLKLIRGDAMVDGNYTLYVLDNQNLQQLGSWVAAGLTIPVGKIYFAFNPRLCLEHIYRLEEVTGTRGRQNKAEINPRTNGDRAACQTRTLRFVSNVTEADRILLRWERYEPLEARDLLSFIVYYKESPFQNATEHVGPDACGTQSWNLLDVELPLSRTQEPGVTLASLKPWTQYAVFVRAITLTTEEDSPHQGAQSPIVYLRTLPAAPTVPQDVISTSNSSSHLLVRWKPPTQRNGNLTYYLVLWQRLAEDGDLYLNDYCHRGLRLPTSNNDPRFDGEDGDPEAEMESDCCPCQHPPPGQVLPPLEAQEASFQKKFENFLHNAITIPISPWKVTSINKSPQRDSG
Sequence of Insulin receptor-related protein (Homo sapiens) (P14616 747-1297 limits assumed): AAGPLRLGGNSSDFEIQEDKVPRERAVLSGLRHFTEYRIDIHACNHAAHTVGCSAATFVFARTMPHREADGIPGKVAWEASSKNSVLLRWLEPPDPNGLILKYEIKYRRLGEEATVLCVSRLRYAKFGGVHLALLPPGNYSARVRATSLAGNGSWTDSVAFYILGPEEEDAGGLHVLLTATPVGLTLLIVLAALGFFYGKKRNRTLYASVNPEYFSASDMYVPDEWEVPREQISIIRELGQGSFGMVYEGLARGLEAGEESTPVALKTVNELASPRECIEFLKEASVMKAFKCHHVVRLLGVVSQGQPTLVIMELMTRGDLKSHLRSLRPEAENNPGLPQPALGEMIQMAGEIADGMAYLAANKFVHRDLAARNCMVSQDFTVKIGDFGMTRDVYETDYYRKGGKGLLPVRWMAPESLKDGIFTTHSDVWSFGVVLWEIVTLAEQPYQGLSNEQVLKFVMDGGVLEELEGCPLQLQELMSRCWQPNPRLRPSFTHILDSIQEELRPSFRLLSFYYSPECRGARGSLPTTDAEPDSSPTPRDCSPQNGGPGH

[18] = test system: A-375; assay: Antiproliferative activity against human A375 cells after 72 hrs by Celltiter-Glo assay; assay type: functional; conditions: A-375, 72 h; procedure, shortened: as §4
[19] = organism: Homo sapiens; assay: Selectivity ratio of IC50 for recombinant GST-tagged human CDK3/cyclin E1 to IC50 for recombinant full length His-tagged human CDK9/CyclinT1
[20] = test system: HL-60; assay: Induction of apoptosis in human HL60 cells assessed as decrease in MCL-1 level after 2 hrs by immunoblotting analysis; assay type: functional, cell-based
[21] = test system: Mus musculus; assay: Toxicity in nu/nu mouse xenografted with MV4-11 cells assessed as effect on body weight at 10 to 30 mg/kg, po administered via gavage for 21 days measured every day during compound dosing; assay type: organism-based; conditions: in vivo, 504 h

Sequence of Wee1-like protein kinase (Homo sapiens) (P30291 whole entry, looked up, the tested form may be a part): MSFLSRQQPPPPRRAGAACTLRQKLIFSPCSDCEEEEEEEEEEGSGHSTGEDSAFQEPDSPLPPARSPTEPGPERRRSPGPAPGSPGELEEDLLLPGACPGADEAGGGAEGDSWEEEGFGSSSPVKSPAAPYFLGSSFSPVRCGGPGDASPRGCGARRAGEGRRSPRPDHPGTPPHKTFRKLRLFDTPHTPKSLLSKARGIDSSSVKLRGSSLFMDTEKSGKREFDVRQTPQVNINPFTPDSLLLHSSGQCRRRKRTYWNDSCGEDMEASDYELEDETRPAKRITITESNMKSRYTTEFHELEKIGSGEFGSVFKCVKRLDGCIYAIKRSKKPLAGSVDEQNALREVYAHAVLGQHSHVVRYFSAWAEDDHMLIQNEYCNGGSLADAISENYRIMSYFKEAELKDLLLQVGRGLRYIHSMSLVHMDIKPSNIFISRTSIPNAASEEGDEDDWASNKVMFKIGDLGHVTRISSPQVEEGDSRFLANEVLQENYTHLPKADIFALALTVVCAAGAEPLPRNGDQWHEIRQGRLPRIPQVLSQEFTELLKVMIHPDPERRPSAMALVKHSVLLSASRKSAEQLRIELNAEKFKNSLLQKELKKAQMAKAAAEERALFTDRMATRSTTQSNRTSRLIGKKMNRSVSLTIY

COCCN[C@H]1CC[C@H](Nc2cc(-c3csc(NCC4(C#N)CCOCC4)n3)c(Cl)cn2)CC1
Activity [1]: 94%
AUC(0-inf) [2]: 662 ng·h/mL
MRT last [3]: 1.25 h
Activity [4]: 5.2%
Activity [5]: 90%
Activity [6]: 100%
EC50 [7]: < 100 nM
inhibition [7]: Dose-dependent effect
GI50 [8]: 19 nM
Activity [9]: 18%
Activity [10]: 98%
Activity [11]: 13%
Activity [12]: 85%
Activity [13]: 96%
Activity [14]: 46%
AUC [15]: 3121.69 ng·h/mL
Activity [16]: 86%
Activity [17]: 92%
GI50 [18]: 44 nM
Ratio IC50 [19]: > 1000
Activity [20]: Dose-dependent effect
Activity [21]: Non-Toxic

From ChEMBL document CHEMBL4261600 (Eur J Med Chem, 2018)
